Data set [1] is described as follows: Binding affinity to beta-amyloid.
The subject of data set [2] is Brain. The data set can be described thus: Ratio of drug level in ICR mouse brain after 2 mins to ICR mouse brain after 60 mins at 370 kBq, iv. The conditions noted are these: in vivo. It is filed as ADME, organism-based. A digest of the protocol:
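Same intravenous study in ICR mice (370 kBq 18F tracer in saline/10% EtOH, n = 5 per time point). Ratio is brain %ID/g at 2 min divided by brain %ID/g at 60 min post-injection.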

The subject of data set [3] is Brain. The data set can be described thus: Biodistribution in ICR mouse brain at 370 kBq, iv after 2 mins by gamma counting. It is filed as ADME, organism-based. The conditions noted are these: in vivo. The essentials:
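Male ICR mice (five weeks, 20–22 g), tail-vein injection of 18F tracer in 0.1 mL saline with 10% EtOH. Killed by decapitation at set times, n = 5 per time point. Organs removed, weighed and gamma-counted; %ID/g wet tissue from comparison with diluted aliquots of injected dose; mean ± SD.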

Data set [4] can be described thus: Displacement of [125I]IMPY from amyloid beta (1 to 42) after 2 hrs by gamma counting. The essentials: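 Competition binding against [125I]IMPY (radiochemical purity >95%) on Aβ1-42 aggregates with 1% BSA solution; inhibitor 10^-4–10^-9.5 M; 37 °C, 2 h. Free and bound separated by vacuum filtration on GF/B filters, three PBS washes (0.02 M, pH 7.4, room temperature); filters gamma-counted. Three repeats; IC50 fitted, Ki from Cheng–Prusoff.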
For orientation: In a radioligand displacement assay an active substance lowers the binding of a labelled ligand.

The nature of data set [5]: Lipophilicity, log D of the compound. Type of data set: physicochemical. The conditions noted are these: octanol/water. A digest of the protocol: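 18F tracer (740 kBq) in 3 g n-octanol plus 3 g PBS (0.05 M, pH 7.4). Vortexed 3 min at room temperature, centrifuged 5 min at 3000 rpm; weighed samples from octanol and buffer layers counted.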
Data set [6] addresses Amyloid-beta precursor protein (Homo sapiens) (UniProt P05067). The data set can be described thus: Binding affinity to beta-amyloid in normal human brain at 1.85 MBq/[…] after 1 hr by thioflavin-S based autoradiography. As to conditions: 1.85 M, tested as the 18F-labelled form. A digest of the protocol: (§1)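 Paraffin human temporal-lobe sections (5 µm; AD case or control) deparaffinized through xylene and graded ethanol, then PBS (0.2 M, pH 7.4) for 30 min. Incubated with 18F tracer (1.85 MBq/200 µL), 1 h, room temperature; washed in 40% EtOH, rinsed in water; phosphor plate exposure 2 h.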

For data set [7] the target is unchanged. The data set can be described thus: Binding affinity to beta-amyloid in Alzheimer's disease patient brain at 1.85 MBq/[…] after 1 hr by thioflavin-S based autoradiography. As to conditions: 1.85 M, tested as the 18F-labelled form. The essentials: as §1
The species named for data set [8] is Mus musculus. The data set can be described thus: Binding affinity to beta-amyloid in APPswe/PSEN1 transgenic C57BL6 mouse model brain at 1.85 MBq/[…] after 1 hr by thioflavin-S based autoradiography. The conditions noted are these: 1.85 M, tested as the 18F-labelled form. A digest of the protocol: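 Transgenic mouse brain sections deparaffinized, then incubated with 18F tracer (1.85 MBq/200 µL) for 1 h at room temperature. Washed in 40% EtOH, phosphor-imaged after 2 h exposure. Same sections then stained with 0.125% thioflavin-S in 10% EtOH for 3 min and imaged by fluorescence (excitation 405 nm, long-pass 505 nm).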

The source made the active and inactive calls. No cut-off for these calls is given here.

Amyloid-beta precursor protein (Homo sapiens), sequence (P05067 whole entry): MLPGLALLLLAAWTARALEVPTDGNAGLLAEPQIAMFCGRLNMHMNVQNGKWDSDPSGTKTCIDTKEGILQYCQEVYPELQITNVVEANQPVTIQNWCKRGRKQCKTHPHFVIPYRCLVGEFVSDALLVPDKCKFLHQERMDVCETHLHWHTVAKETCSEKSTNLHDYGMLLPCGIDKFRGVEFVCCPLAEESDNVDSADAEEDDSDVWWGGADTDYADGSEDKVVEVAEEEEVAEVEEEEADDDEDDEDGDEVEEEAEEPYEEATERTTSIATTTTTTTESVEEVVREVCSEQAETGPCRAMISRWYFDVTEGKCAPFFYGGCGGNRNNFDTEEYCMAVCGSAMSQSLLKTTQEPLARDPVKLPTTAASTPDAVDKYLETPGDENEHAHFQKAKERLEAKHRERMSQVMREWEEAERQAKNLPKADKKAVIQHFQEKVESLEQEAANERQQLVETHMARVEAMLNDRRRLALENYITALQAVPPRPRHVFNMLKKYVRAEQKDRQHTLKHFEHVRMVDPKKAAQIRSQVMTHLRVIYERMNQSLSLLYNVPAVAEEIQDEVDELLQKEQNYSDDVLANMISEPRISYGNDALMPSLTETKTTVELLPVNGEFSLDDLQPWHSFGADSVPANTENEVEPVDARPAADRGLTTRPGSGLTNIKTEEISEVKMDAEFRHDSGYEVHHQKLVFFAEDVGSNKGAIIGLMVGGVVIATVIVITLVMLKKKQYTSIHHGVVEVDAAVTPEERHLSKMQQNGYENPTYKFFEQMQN

The Ki is a measure of affinity in units of concentration, obtained from inhibition or displacement. The low end stands for tighter binding, the high end for weaker binding. As to `CNc1ccc(/C=C/c2ccc(OCCOCCOCC[18F])cc2)cc1` [FLORBETABEN F18], the Ki in data set [1] was 2.22 nM.
One may read the logD as lipophilicity at a set pH, counting ionised and neutral species. In the case of `CNc1ccc(/C=C/c2ccc(OCCOCCOCC[18F])nc2)cc1` [FLORBETAPIR F 18], the Ratio in data set [2] is 3.9. The Ki in data set [1] came to 2.87 nM; in data set [4], 2.9 nM. In data set [3], this compound registered a Drug uptake of 7.33 % ID/g. Further, the logD in data set [5] was 2.41.
Take `[11CH3]Nc1ccc(-c2nc3ccc(O)cc3s2)cn1`: the Ki in data set [1] was determined as 1.7 nM.
As for `CNc1ccc2nc(-c3ccc(OCCF)cc3)cnc2c1`, in data set [6], the outcome was inactive. The result in data set [7] and in data set [8] was Active. Further, in data set [4], the Ki came to 10 nM.

For the origin of these results see ChEMBL document CHEMBL2086328, “¹⁸F-labeled 2-phenylquinoxaline derivatives as potential positron emission tomography probes for in vivo imaging of β-amyloid plaques” (Eur J Med Chem, 2012).
